Experimental data from article PMC2910240 (Neuroscience letters, 2010).
Like-named read-outs stand apart in the source and are kept apart here.

Assays:
[1] = biological target: human cloned 5-HT7 receptor; settings: cited from earlier work
human cloned 5-HT1A = settings: cited from earlier work
h5-HT1A = biological target: T1, h5-HT1A (Homo sapiens, UniProt P08908); assay: Competition radioligand binding
T1 sequence (P08908 1-422): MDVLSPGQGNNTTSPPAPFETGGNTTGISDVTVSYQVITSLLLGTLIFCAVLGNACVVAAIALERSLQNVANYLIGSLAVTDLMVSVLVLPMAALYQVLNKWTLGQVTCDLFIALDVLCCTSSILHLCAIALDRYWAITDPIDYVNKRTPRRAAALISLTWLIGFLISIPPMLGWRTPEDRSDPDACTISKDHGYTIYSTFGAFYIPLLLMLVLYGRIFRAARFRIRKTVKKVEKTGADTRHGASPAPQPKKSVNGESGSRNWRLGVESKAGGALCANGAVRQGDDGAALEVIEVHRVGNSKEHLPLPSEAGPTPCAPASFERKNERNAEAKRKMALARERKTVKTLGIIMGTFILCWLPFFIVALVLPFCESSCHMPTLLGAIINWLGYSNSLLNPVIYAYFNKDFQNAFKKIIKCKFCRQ

h5-HT1B = h5-HT1B (Homo sapiens, UniProt P28222); assay: Competition radioligand binding; settings: 0.29 nM [3H]GR125743; mean ± S.E.M.
h5-HT1D = h5-HT1D (Homo sapiens, UniProt P28221); assay: Competition radioligand binding; settings: 1.4 nM [3H]5-CT; mean ± S.E.M.
h5-ht1E = h5-ht1E (Homo sapiens, UniProt P28566); assay: Competition radioligand binding; settings: for Ki: 3 nM [3H]5-HT
h5-HT2A = h5-HT2A (Homo sapiens, UniProt P28223); assay type: binding; settings: 0.5 nM [3H]ketanserin; mean ± S.E.M.
h5-HT2B = h5-HT2B (Homo sapiens, UniProt P41595); assay: Competition radioligand binding; settings: 1.0 nM [3H]LSD; mean ± S.E.M.
r5-HT2C = biological target: T2, r5-HT2C (Rattus norvegicus, UniProt P08909); assay: Competition radioligand binding; settings: 0.5 nM [3H]mesulergine; mean ± S.E.M.
T2 sequence (P08909 33-460): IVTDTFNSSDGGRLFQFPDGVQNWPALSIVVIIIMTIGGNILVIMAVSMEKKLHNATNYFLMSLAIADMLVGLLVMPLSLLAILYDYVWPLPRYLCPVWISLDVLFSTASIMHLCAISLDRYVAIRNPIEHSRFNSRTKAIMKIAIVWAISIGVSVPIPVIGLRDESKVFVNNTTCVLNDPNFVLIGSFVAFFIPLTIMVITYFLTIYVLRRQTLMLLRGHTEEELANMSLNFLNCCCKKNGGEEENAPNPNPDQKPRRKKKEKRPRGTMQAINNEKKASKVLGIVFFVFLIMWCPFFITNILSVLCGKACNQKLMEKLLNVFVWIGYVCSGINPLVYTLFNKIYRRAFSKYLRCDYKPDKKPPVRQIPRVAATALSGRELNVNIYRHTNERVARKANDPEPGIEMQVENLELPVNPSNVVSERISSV

h5-HT3 = biological target: T3, h5-HT3 (Homo sapiens, UniProt P46098); assay: Competition radioligand binding; settings: for Ki: 0.29 nM [3H]LY278584, mean ± S.E.M.
T3 sequence (P46098 24-478): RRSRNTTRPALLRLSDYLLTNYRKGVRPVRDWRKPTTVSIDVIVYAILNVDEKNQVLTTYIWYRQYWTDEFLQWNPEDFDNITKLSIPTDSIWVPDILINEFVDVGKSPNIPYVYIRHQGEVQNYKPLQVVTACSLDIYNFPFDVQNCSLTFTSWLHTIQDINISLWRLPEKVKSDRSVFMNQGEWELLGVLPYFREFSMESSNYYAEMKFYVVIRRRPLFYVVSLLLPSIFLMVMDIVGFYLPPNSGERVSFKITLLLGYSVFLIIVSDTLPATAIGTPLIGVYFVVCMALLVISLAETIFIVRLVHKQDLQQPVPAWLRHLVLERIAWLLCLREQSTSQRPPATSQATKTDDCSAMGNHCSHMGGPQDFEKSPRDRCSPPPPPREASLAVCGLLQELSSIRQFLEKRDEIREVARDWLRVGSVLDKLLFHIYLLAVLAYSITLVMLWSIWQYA

h5-ht5A = h5-ht5A (Homo sapiens, UniProt P47898); assay: Competition radioligand binding; settings: for Ki: 0.99 nM [3H]LSD, mean ± S.E.M.
h5-HT6 = h5-HT6 (Homo sapiens, UniProt P50406); assay: Competition radioligand binding; settings: 0.97 nM [3H]LSD; mean ± S.E.M.
hSERT = hSERT (Homo sapiens, UniProt P31645); assay: Competition radioligand binding; settings: 0.79 nM [3H]citalopram; mean ± S.E.M.
5-HT7^+/+ mice = assay: Body temperature regulation in 5-HT7+/+ mice; assay type: in vivo, mouse
5-HT7^−/− mice = assay: Body temperature regulation in 5-HT7-/- mice; assay type: in vivo, mouse
[2] = Disposition: plasma and brain concentrations in mice; assay type: in vivo, mouse; settings: for Plasma concentration: 30 min
In short: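 Male 5-HT7−/− and 5-HT7+/+ sibling mice, 10–12 weeks old, got test compound i.p. (10 or 30 mg·kg−1). It was dissolved in ethanol at 10× and diluted in saline just before injection. At 30 min mice were killed by isoflurane overdose; […] and brain were stored at −80 °C. Parent and metabolite were measured in plasma and water brain homogenate (1 g·10 mL−1) by RP-HPLC-UV at 230 nm with internal standard. LLOQ 50 ng·mL−1 or g−1. Ratios on molar basis; 5 mice/group.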

mice = assay: Observation of visible adverse effects in mice; assay type: in vivo, mouse; settings: i.p. doses of the body temperature study
[3] = biological target: rat cloned 5-HT7 receptors; settings: cited from earlier work
5-HT7 receptor = settings: cited from earlier work
h5-HT7 = h5-HT7 (Homo sapiens, UniProt P34969); assay: Competition radioligand binding
[4] = cited from earlier work
[5] = 0.5 nM [3H]8-OH-DPAT, mean ± S.E.M.
[6] = 3, 10, and 30 mg/kg i.p., wild-type mice

h5-ht5A, sequence (P47898 whole entry): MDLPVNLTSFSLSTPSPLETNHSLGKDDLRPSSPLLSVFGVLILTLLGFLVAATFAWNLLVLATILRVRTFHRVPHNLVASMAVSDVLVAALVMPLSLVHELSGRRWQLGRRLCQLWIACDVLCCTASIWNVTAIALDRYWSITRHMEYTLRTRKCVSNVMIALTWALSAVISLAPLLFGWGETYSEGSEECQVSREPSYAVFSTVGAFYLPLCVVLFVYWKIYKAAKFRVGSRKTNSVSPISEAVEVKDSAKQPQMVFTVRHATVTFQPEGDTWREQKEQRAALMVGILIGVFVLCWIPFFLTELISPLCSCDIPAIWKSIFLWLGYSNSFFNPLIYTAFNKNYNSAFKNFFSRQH
h5-HT7, sequence (P34969 whole entry): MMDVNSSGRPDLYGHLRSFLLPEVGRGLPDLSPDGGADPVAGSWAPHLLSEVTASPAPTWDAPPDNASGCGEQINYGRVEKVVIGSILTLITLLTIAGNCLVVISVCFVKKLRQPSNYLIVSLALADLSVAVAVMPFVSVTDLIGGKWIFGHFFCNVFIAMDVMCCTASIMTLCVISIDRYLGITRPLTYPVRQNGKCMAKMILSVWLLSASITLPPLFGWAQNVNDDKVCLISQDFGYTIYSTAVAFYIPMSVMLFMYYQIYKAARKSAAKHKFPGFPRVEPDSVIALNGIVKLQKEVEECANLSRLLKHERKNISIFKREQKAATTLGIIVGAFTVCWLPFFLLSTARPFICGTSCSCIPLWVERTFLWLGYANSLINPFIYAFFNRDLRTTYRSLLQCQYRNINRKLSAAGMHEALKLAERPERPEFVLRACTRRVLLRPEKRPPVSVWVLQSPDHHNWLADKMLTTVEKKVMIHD
h5-HT6, sequence (P50406 whole entry): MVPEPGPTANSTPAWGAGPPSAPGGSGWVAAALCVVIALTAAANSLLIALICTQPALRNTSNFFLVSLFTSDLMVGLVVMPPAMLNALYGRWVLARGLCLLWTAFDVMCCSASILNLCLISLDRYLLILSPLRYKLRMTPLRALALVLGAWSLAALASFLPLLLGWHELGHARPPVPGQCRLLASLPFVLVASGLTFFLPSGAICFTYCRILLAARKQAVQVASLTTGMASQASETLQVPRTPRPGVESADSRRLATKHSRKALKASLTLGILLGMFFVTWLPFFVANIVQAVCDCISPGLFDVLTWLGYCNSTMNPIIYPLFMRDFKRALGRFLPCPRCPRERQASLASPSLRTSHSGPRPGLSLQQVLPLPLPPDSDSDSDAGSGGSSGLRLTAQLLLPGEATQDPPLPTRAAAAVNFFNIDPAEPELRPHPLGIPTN
h5-HT1D, sequence (P28221 whole entry): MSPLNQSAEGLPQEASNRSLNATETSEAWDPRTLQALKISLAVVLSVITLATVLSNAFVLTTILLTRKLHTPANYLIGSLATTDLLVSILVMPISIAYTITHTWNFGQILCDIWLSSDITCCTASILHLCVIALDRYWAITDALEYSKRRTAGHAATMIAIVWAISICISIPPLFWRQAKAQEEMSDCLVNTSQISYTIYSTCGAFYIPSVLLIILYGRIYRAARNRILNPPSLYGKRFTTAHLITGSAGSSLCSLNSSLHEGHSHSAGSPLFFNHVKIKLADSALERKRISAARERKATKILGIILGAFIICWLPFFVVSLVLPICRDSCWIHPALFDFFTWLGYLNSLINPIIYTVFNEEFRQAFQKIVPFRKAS
h5-HT1B, sequence (P28222 whole entry): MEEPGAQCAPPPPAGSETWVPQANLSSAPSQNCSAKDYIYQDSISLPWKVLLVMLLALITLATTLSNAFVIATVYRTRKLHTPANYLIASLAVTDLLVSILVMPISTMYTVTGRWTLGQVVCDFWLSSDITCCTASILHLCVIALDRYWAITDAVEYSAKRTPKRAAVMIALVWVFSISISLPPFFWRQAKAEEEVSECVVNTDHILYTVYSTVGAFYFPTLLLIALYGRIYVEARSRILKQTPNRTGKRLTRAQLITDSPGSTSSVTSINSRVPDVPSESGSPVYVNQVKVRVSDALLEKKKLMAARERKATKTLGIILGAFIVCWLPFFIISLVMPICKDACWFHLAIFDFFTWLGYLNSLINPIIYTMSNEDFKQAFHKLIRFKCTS
h5-ht1E, sequence (P28566 whole entry): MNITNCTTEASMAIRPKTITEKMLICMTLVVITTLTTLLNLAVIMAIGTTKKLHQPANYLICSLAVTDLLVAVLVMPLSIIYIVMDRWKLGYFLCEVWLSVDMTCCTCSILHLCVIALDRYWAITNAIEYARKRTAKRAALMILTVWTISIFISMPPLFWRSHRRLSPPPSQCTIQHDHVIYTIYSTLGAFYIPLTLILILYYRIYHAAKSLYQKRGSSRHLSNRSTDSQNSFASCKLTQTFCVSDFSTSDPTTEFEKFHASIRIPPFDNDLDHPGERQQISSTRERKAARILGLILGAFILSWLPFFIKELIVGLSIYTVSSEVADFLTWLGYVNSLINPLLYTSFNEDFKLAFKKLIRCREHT
h5-HT2B, sequence (P41595 whole entry): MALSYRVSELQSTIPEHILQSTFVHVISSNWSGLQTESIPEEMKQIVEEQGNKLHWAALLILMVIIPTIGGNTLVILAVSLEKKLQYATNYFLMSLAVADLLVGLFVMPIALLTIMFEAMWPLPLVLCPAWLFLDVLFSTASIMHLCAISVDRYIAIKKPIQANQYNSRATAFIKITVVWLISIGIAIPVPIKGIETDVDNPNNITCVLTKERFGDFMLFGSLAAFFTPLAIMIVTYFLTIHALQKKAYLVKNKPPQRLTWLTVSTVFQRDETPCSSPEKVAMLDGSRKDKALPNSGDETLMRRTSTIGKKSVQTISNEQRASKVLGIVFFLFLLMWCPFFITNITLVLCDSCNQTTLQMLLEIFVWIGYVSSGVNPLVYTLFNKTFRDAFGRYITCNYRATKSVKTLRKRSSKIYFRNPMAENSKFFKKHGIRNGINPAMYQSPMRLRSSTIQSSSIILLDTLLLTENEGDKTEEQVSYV
hSERT, sequence (P31645 whole entry): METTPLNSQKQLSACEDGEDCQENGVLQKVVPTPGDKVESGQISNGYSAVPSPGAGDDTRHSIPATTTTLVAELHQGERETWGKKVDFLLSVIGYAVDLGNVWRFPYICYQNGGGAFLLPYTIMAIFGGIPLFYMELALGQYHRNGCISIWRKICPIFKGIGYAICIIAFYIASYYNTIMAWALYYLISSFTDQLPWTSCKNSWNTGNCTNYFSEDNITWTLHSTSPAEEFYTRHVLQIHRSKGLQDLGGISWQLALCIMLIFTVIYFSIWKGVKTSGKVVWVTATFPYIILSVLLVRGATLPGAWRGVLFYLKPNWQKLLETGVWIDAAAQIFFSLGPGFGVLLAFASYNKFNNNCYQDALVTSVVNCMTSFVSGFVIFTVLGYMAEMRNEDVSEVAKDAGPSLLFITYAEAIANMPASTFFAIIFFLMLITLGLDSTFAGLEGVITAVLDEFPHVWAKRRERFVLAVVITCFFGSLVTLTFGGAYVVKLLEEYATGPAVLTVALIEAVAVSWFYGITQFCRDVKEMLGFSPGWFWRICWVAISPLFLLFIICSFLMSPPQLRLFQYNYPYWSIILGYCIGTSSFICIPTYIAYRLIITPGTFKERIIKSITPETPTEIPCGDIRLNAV
h5-HT2A, sequence (P28223 whole entry): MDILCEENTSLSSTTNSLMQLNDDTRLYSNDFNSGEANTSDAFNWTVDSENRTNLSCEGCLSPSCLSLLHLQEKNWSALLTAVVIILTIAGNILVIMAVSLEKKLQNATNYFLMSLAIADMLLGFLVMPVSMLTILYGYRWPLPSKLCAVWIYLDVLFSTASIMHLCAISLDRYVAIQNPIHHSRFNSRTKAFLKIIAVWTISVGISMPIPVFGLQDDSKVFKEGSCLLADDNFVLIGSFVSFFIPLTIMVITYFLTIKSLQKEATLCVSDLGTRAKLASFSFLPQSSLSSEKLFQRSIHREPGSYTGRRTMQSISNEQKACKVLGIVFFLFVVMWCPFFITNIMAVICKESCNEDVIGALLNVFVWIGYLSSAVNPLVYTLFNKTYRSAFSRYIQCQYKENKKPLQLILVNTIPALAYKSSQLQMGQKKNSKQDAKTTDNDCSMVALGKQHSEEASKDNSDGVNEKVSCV

## CCCN(CCC)C1CCc2cccc(O)c2C1 (centres unmarked) [8-OH-DPAT, 8-hydroxy-N,N-dipropylaminotetraline]
[1]
  Ki: 467 nM
Human cloned 5-HT1A
  Ki: 3.8 nM

## N#Cc1ccc(CNC(=O)CCCCCN2CCN(c3ccccc3-c3ccccc3)CC2)cc1 [LP-211, N-(4-cyanophenylmethyl)-4-(2-diphenyl)-1-piperazinehexanamide]
h5-HT1A; [5]
  Ki: 379 ± 118 nM
h5-HT1B
  Ki: 215 ± 10 nM
h5-HT1D
  Ki: 394 ± 74 nM
h5-ht1E
  binding at 5-HT1E receptors: did not significantly bind
h5-HT2A
  Ki: […]
h5-HT2B
  Ki: 67 ± 10 nM
r5-HT2C
  Ki: […]
h5-HT3
  binding at 5-HT3 receptors: did not significantly bind
h5-ht5A
  Ki: 178 ± 26 nM
h5-HT6
  Ki: 1570 ± 193 nM
hSERT
  Ki: 812 ± 156 nM
5-HT7^+/+ mice; 3 mg/kg i.p., 5-HT7+/+ mice
  effect on body temperature: did not alter body temperature
5-HT7^+/+ mice; 10 mg/kg i.p., 5-HT7+/+ mice
  effect on body temperature: had a peak effect
5-HT7^+/+ mice; 30 mg/kg i.p., 5-HT7+/+ mice, peak change and overall change
  effect on body temperature: significant effect
5-HT7^+/+ mice; [6]
  effect on body temperature: dose-dependently reduced body temperature
5-HT7^−/− mice; 3 mg/kg i.p.
  effect on body temperature: did not alter body temperature
5-HT7^−/− mice; 10 mg/kg i.p.
  effect on body temperature: […]
5-HT7^−/− mice; 30 mg/kg i.p.
  effect on body temperature: significant, but less pronounced, effect on peak change
[2]; LP-211 10 mg/kg i.p., 5-HT7+/+ mice
  Plasma concentration: […]
[2]; LP-211 10 mg/kg i.p., 5-HT7-/- mice
  Plasma concentration: […]
[2]; LP-211 30 mg/kg i.p., 5-HT7+/+ mice
  Plasma concentration: […]
[2]; LP-211 30 mg/kg i.p., 5-HT7-/- mice
  Plasma concentration: […]
mice
  visible adverse effects apart from the hypothermia: did not induce any visible adverse effects
[3]
  Ki: 0.58 nM
5-HT7 receptor; isolated guinea pig ileum
  EC50: […]
  maximal activity compared to 5-CT: […]

## CC[C@@H](CO)NC(=O)[C@@H]1C=C2c3cccc4c3c(cn4C)C[C@H]2N(C)C1 [Methysergide, reference compound]
h5-HT1A
  Ki: 38 nM

## c1ccc(-c2ccccc2N2CCNCC2)cc1 [RA-7, 1-(2-diphenyl)piperazine]
h5-HT7; 1.1 nM [3H]LSD, mean ± S.E.M.
  Ki: 1.4 ± 0.2 nM
h5-HT7; RA-7 vs LP-211
  Ki at human 5-HT7 lower than the corresponding value for the parent compound: approximately 10 fold
h5-HT7; from Ki values
  selectivity for 5-HT7 over a range of 5-HT receptor subtypes and SERT: > 54 fold
h5-HT1A; [5]
  Ki: 99 ± 22 nM
h5-HT1A; from Ki values
  selectivity for 5-HT7 over 5-HT1A: 71 fold
h5-HT1B
  Ki: 1020 ± 121 nM
h5-HT1D
  Ki: 302 ± 39 nM
h5-ht1E
  Ki: > 10000 nM
h5-HT2A
  Ki: 1190 ± 288 nM
h5-HT2B
  Ki: 178 ± 19 nM
r5-HT2C
  Ki: 171 ± 14 nM
h5-HT3
  Ki: 228 ± 34 nM
h5-ht5A
  Ki: 76 ± 14 nM
h5-ht5A; from Ki values
  selectivity for 5-HT7 over 5-HT5A: 54 fold
h5-HT6
  Ki: 596 ± 70 nM
hSERT
  Ki: 439 ± 41 nM
5-HT7^+/+ mice; 3 mg/kg i.p., genotype not given
  effect on body temperature: slight but significant hyperthermic effect
5-HT7^+/+ mice; 10 mg/kg i.p., 5-HT7+/+ mice
  effect on body temperature: induced hypothermia to small degree that reached significance for overall change
[2]; 30 min after the lowest dose of LP-211, 5-HT7-/- and 5-HT7+/+ mice
  metabolite in plasma and brain: undetectable
mice
  visible adverse effects apart from the hypothermia: did not induce any visible adverse effects
[4]
  mean metabolite-to-parent compound ratio in mouse brain, molar basis: about 2

## CC1CCN(CC[C@H]2CCCN2S(=O)(=O)c2cccc(O)c2)CC1 [SB-269970, (2R)-1-[(3-hydroxyphenyl)sulfonyl]-2-[2-(4-methyl-1-piperidinyl)ethyl]pyrrolidine, reference compound]
5-HT7^+/+ mice; 10 mg/kg i.p., genotype not given
  effect of the antagonist itself on body temperature: no effect on body temperature
5-HT7^+/+ mice; antagonist 10 mg/kg i.p., 30 min prior to LP-211
  antagonism of the effect of LP-211 (30 mg/kg) on body temperature: blocked the effect of LP-211
5-HT7 receptor
  reversal of the LP-211 effect in guinea pig ileum: reversed
